In data set [1] the test system is HEK-293T. Nature of the data set: (§1) Cytotoxicity against human HEK293T cells assessed as reduction in cell viability incubated for 24 hrs by CCK8 assay. The data set is classed as cell-based. The settings on record: hek-293t, 24 h. In outline:
(§2)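 HEK293T cells in 96-well plates were exposed to compound at 0.78–100 μM for 24 h. CCK-8 reagent was then added for 1 h at 37 °C and OD450 read. Viability was normalised to DMSO-only cells to give CC50. Triplicate assays, mean ± SD.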
A general note: Formazan colour is commonly taken as a measure of viable cells.

The target in data set [2] is T1, Replicase polyprotein 1ab (Severe acute respiratory syndrome coronavirus 2, UniProt P0DTD1). In words: (§3) Inhibition of SARS-CoV-2 RdRp transfected in human HEK293T cells cotransfected with Cov-Gluc by Gaussia luciferase reporter gene method. The data set is classed as cell-based. To be noted: for pIC50: read-out: IC50. In outline:
(§4)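 HEK293T cells were co-transfected with CoV-Gluc reporter plus C-terminally flag-tagged codon-optimized nsp12, nsp7 and nsp8 plasmids (1:10:30:30). After 12 h, cells were re-seeded in 96-well plates at 10^4/well and treated with serially diluted compound. Gaussia luciferase activity in supernatants gave dose-response IC50. Triplicate assays, mean ± SD.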

Data set [3] concerns the target Replicase polyprotein 1ab (Severe acute respiratory syndrome coronavirus 2) (UniProt P0DTD1). In words: Inhibition of SARS-CoV-2 RdRp transfected in HEK293T cells cotransfected with CoV-Gluc assessed as decrease in plus and minus strand-Gluc RNA levels incubated for 24 hrs by qRT-PCR analysis. To be noted: dose 5-10 µM. The data set is classed as cell-based. In outline: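 HEK293T cells were transfected with CoV-Gluc, nsp12, nsp7 and nsp8 plasmids (1:10:30:30). At 6 h post-transfection, medium was replaced with fresh medium containing compound, and cells were cultured a further 24 h. Total cellular RNA was extracted and CoV-Gluc RNA quantified by real-time qRT-PCR.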
Background: In qPCR the cycle at which signal appears reflects the starting amount.

Data set [4] is described as follows: as §1. The class given is cell-based, HEK-293T. The settings on record: HEK293T cells. In outline: as §2
Data set [5] has as its system HEK293T. Nature of the data set: Ratio of IC50 for inhibition of SARS-CoV-2 RdRp transfected in human HEK293T cells cotransfected nsp12 along with nsp14/nsp10 to IC50 for inhibition of SARS-CoV-2 RdRp transfected in human HEK293T cells cotransfected with nsp12. The settings on record: Severe acute respiratory syndrome coronavirus 2. The class given is cell-based.
For data set [6], the target named is T1, Replicase polyprotein 1ab. Nature of the data set: Inhibition of SARS-CoV-2 RdRp transfected in human HEK293T cells cotransfected nsp12. The data set is classed as cell-based. In short, it runs like this:
as §4

For data set [7], the target named is T1, Replicase polyprotein 1ab. In words: Inhibition of SARS-CoV-2 RdRp transfected in human HEK293T cells cotransfected nsp12 along with nsp14 and nsp10. The class given is cell-based. In outline: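 HEK293T cell-based Gaussia luciferase RdRp reporter assay. Cells were co-transfected with CoV-Gluc, nsp12, nsp7, nsp8, nsp10 and nsp14 plasmids (1:10:30:30:25:25) so that the nsp14/nsp10 exoribonuclease was present. Gluc activity was measured after compound treatment.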

Data set [8] has as its target Replicase polyprotein 1ab (Severe acute respiratory syndrome coronavirus 2) (UniProt P0DTD1). The data set is described as §3. The class given is cell-based. In short, it runs like this:
as §4

Data set [9] in a line: Antiviral activity against HCoV-NL63 infected in LLC-MK2 cells assessed as reduction in viral replication treated 1 hr post infection and measured after 120 hrs post infection by MTS cell proliferation colorimetric assay. The class given is functional, cell-based. The settings on record: Human coronavirus NL63, LLC-MK2. In short, it runs like this: (§5)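 HCT-8 cells infected with HCoV-OC43 at MOI 0.1, and LLC-MK2 cells infected with HCoV-NL63 strain Amsterdam I at MOI 0.01. Serial compound dilutions were added 1 h post-infection in 2% FBS. Incubation was 120 h at 33 °C in 5% CO2. MTS reagent was then added for 3 h at 37 °C and absorbance read at 490 nm.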

The subject of data set [10] is Human coronavirus OC43. In words: Antiviral activity against HCoV-OC43 infected in HCT-8 cells assessed as reduction in viral replication treated 1 hr post infection and measured after 120 hrs post infection by MTS cell proliferation colorimetric assay. The data set is classed as functional, cell-based. In short, it runs like this:
as §5

Experimental findings from ChEMBL document CHEMBL4831483, “Discovery and optimization of 2-((1H-indol-3-yl)thio)-N-benzyl-acetamides as novel SARS-CoV-2 RdRp inhibitors” (Eur J Med Chem, 2021) are described below.

The structures appear in SMILES notation. pIC50: −log10 of the molar value.

As usually defined, the CC50 is the concentration giving 50% cytotoxicity. In general, pIC50 refers to −log10 of the IC50, conventionally taken in molar units. Turning to `COc1ccccc1CNC(=O)CSc1c[nH]c2ccc(Br)cc12`, the CC50 in data set [1] was over 100 µM. Besides, the pIC50 in data set [2] was 4.97.

In the case of `COc1ccccc1CN(C)C(=O)CSc1c[nH]c2ccccc12`, the CC50 in data set [1] is over 100 µM. For the same molecule, the pIC50 in data set [2] was 5.12.

Take `COc1ccccc1CNC(=O)CSc1c[nH]c2cc(Br)ccc12`: the half-maximal cytotoxic concentration (CC50) in [1] is over 100 µM. In [2], the pIC50 is 5.00.

Turning to `O=C(CSc1c[nH]c2cccc(Br)c12)NCc1ccc(Cl)c(Cl)c1`, the CC50 in data set [1] is over 100 µM. In [2], the pIC50 is 5.14.

Take `O=C(CSc1c[nH]c2ccccc12)NCc1ccccc1`: the CC50 in [1] is over 100 µM. Further, in data set [2], the pIC50 was 5.17.

For the molecule `O=C(CSc1c[nH]c2ccc(Br)cc12)NCc1ccc(Cl)c(Cl)c1`, the CC50 in data set [1] is over 100 µM. Moreover, in data set [2], the pIC50 was 5.01.

On to `CN(Cc1ccccc1)C(=O)CSc1c[nH]c2c(Br)cccc12`, for which the CC50 in data set [1] was 52.5 µM. In addition, in data set [2], the pIC50 is 4.68.

Regarding `CCC(CC)COC(=O)[C@H](C)N[P@](=O)(OC[C@H]1O[C@@](C#N)(c2ccc3c(N)ncnn23)[C@H](O)[C@@H]1O)Oc1ccccc1`, the inhibition entry in data set [3] is “Dose-Dependent Effect”. Also, in [4], the CC50 at 24 h was over 100 µM.

For `Cn1cc(SCC(=O)NCc2ccc(C(F)(F)F)cc2)c2ccccc21`, the CC50 in data set [1] is over 100 µM. In addition, in [2] (hek293t), the IC50 entry is given as “Not Active”.

`O=C(CSc1c[nH]c2c(Br)cccc12)N(Cc1ccccc1)Cc1ccccc1`: the CC50 in [1] was over 100 µM. Further, in data set [2], the pIC50 was 5.15.

Turning to `O=C(CSc1c[nH]c2cc(Br)ccc12)NCc1ccc(Cl)c(Cl)c1`, the 50% cytotoxic concentration (CC50) in data set [1] is 67.6 µM. Also, the pIC50 in [2] was 5.06.

Regarding `CN(Cc1ccccc1)C(=O)CSc1c[nH]c2ccccc12`, the Ratio IC50 in data set [5] is 1.18. Also, the pIC50 is 5.34 in data set [6] and 5.27 in data set [7]. Also, the inhibition entry in [3] and in [8] was “Dose-Dependent Effect” throughout. For the same molecule, in data set [1], the CC50 is over 100 µM.

In the case of `O=C(CSc1c[nH]c2ccccc12)NCc1ccc(C(F)(F)F)cc1`, the CC50 in data set [1] is over 100 µM. The pIC50 in [2] is 5.10.

For `COc1ccccc1CNC(=O)CSc1c[nH]c2c(Br)cccc12`, the CC50 in data set [1] was 72.4 µM. Further, in data set [2], the pIC50 is 5.15.

Turning to `COc1ccccc1CNC(=O)CSc1cn(C)c2ccccc12`, the CC50 in data set [1] is over 100 µM. Moreover, in data set [2], the pIC50 was 5.01.

On to `Cn1cc(SCC(=O)N(Cc2ccccc2)Cc2ccccc2)c2ccccc21`, for which the CC50 in data set [1] worked out at 91.2 µM. In addition, in [2], the pIC50 is 4.91.

With `Cn1cc(SCC(=O)NCc2ccccc2)c2ccccc21`, the CC50 in data set [1] was found to be 95.5 µM. Besides, in [2], the pIC50 is 4.57.

Consider `Cn1cc(SCC(=O)NCc2ccc(Cl)c(Cl)c2)c2ccccc21`, for which the CC50 in data set [1] was over 100 µM. Moreover, in data set [2], the pIC50 was 5.12.

Turning to `O=C(CSc1c[nH]c2ccccc12)N(Cc1ccccc1)Cc1ccccc1`, the Ratio IC50 in data set [5] came to 1.2. Further, the pIC50 in data set [6] is 5.47; in [7], 5.40. For the same molecule, the inhibition entry in [3] and in data set [8] was “Dose-Dependent Effect” in each case. Moreover, in data set [1], the CC50 is over 100 µM.

On to `C[C@@H](NC(=O)CSc1c[nH]c2ccccc12)c1ccccc1`, for which the CC50 in [1] is over 100 µM. In addition, the pIC50 in data set [2] is 5.18.

Consider `CN(C)CCOc1ccc(CNC(=O)CSc2cn(C)c3ccccc23)cc1`, for which the CC50 in data set [1] was over 100 µM. Moreover, in [2], the pIC50 is 5.05.

With `CCOc1ccccc1CN(OC)C(=O)CSc1c[nH]c2cccc(Br)c12`, the Ratio IC50 in data set [5] was found to be 1.7. The values for the pIC50 in [6], in [9] and in data set [7] were 5.95, under 4.30 and 5.72, respectively. The inhibition result in data set [3] and in data set [8] was “Dose-Dependent Effect” throughout. Moreover, the CC50 in [1] was over 100 µM. For the same molecule, the Activity entry in [10] is “Dose-Dependent Effect”.

On to `CN(Cc1ccccc1)C(=O)CSc1c[nH]c2cccc(Br)c12`, for which the CC50 in data set [1] came out at 25.1 µM. For the same molecule, the pIC50 in [2] is 5.33.

Consider `O=C(CSc1c[nH]c2cccc(Br)c12)N(Cc1ccccc1)Cc1ccccc1`, for which the Ratio IC50 in data set [5] came to 1.02. Moreover, the results for the pIC50 in data set [6] and in data set [7] were 5.42 and 5.41, respectively. In addition, the inhibition entry in data set [3] and in data set [8] was “Dose-Dependent Effect” throughout. In addition, the CC50 in [1] was 25.7 µM.

Consider `CN(C)CCOc1ccc(CNC(=O)CSc2c[nH]c3ccccc23)cc1`, for which the CC50 in data set [1] was over 100 µM. Further, the pIC50 in data set [2] was 5.04.

`COc1ccccc1CNC(=O)CSc1c[nH]c2c(-c3ccccc3)cccc12`: the Ratio IC50 in [5] is 1.32. Besides, the pIC50 is 5.78 in data set [6] and 5.66 in data set [7]. The inhibition result in data set [3] and in data set [8] was “Dose-Dependent Effect” throughout. Moreover, the CC50 in data set [1] was found to be 95.5 µM.

Consider `O=C(CSc1c[nH]c2c(Br)cccc12)NCc1ccc(Cl)c(Cl)c1`, for which, in data set [1], the CC50 is over 100 µM. In [2], the pIC50 was 5.34.

As for `COc1ccccc1CNC(=O)CSc1c[nH]c2cccc(Br)c12`, in [1], the CC50 is over 100 µM. Further, the pIC50 in data set [2] is 5.06.
